Calls of active or inactive are those of the source. The calls are words filed in the database; no cut-off is given here.
Experiments:
Mus musculus [1] = test: Toxicity in Albino Swiss mouse assessed as locomotor activity administered at doses equivalent to 0.1 ED50, ip measured after 1 hr for 30 mins; type: organism-based; conditions: in vivo
Summary of the method: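 Spontaneous locomotor activity of single male Albino Swiss mice in photoresistor actometers (two light beams), beam crossings recorded for 30 min, starting 60 min after i.p. compound in 0.5% methylcellulose.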

Mus musculus [2] = test: Toxicity in Albino Swiss mouse assessed as effect on amphetamine-induced hyperactivity administered at doses equivalent to 0.1 ED50, ip; type: organism-based; conditions: in vivo
Summary of the method: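 Compound i.p. in 0.5% methylcellulose 60 min before test; amphetamine 5 mg/kg s.c. 30 min before test; single mice in photoresistor actometers, light-beam crossings counted for 30 min.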

Mus musculus [3] = test: Antinociceptive activity in Albino Swiss mouse administered at doses equivalent to 0.025 to 0.1 ED50, ip; type: functional, organism-based
Mus musculus [4] = test: Antinociceptive activity in Albino Swiss mouse administered at doses equivalent to 0.025 to 0.1 ED50, ip in presence of naloxone; type: functional, organism-based
Summary of the method: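 Acetic acid (0.6%, i.p.) writhing test in male Albino Swiss mice, compound i.p. in 0.5% methylcellulose 60 min prior, with naloxone 5 mg/kg s.c.; writhes counted 10 min from 5 min post-acid; mean ± S.E.M., 8–10 mice per group.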

Mus musculus [5] = test: Toxicity in Albino Swiss mouse assessed as motor coordination administered at doses equivalent to 0.1 ED50, ip by chimney test; type: organism-based; conditions: in vivo
Mus musculus [6] = test: Toxicity in Albino Swiss mouse assessed as motor coordination administered at doses equivalent to 0.1 ED50, ip by rota rod test; type: organism-based; conditions: in vivo
Mus musculus [7] = test: Anticonvulsant activity in Albino Swiss mouse assessed as protection against pentylenetetrazole-induced severity of clonic or tonic seizures administered at doses equivalent to 0.1 ED50, ip; type: functional, organism-based
Mus musculus [8] = test: Anticonvulsant activity in Albino Swiss mouse assessed as protection against pentylenetetrazole-induced mortality administered at doses equivalent to 0.1 ED50, ip; type: functional, organism-based
Mus musculus [9] = test: Reduction of 5-hydroxytryptophan-induced head twitch in Albino Swiss mouse administered at doses equivalent to 0.1 ED50, ip; type: functional, organism-based
Mus musculus [10] = test: Reduction of body temperature in normothermic Albino Swiss mouse administered at doses equivalent to 0.1 ED50, ip measured in rectum by thermistor thermometer analysis; type: ADME, organism-based; conditions: in vivo
[11] = test system: Staphylococcus epidermidis; test: Antibacterial activity against methicillin-resistant Staphylococcus epidermidis clinical isolate 311/08 after 18 hrs by twofold serial agar dilution technique; type: functional; conditions: clinical isolate 311/08, 18 h
Summary of the method: (§1)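 Clinical isolates came from patients in Warsaw Medical University Hospitals and were classed as methicillin-susceptible or -resistant. MIC was determined by twofold serial agar dilution on Mueller–Hinton II agar (CLSI), 3.125–400 µg/mL in agar, with compounds in methanol or DMSO. Inoculum was 10^4 CFU/mL and plates were read after 18 h at 35 °C.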

[12] = test system: Staphylococcus epidermidis; test: Antibacterial activity against methicillin-resistant Staphylococcus epidermidis clinical isolate 315/08 after 18 hrs by twofold serial agar dilution technique; type: functional; conditions: clinical isolate 315/08, 18 h; summary of the method: as §1
[13] = test system: Staphylococcus epidermidis; test: Antibacterial activity against methicillin-resistant Staphylococcus epidermidis clinical isolate 316/08 after 18 hrs by twofold serial agar dilution technique; type: functional; conditions: clinical isolate 316/08, 18 h; summary of the method: as §1
[14] = test system: Staphylococcus epidermidis; test: Antibacterial activity against methicillin-resistant Staphylococcus epidermidis clinical isolate 317/08 after 18 hrs by twofold serial agar dilution technique; type: functional; conditions: clinical isolate 317/08, 18 h; summary of the method: as §1
[15] = test system: Staphylococcus epidermidis; test: Antibacterial activity against methicillin-resistant Staphylococcus epidermidis clinical isolate 318/08 after 18 hrs by twofold serial agar dilution technique; type: functional; conditions: clinical isolate 318/08, 18 h; summary of the method: as §1
[16] = test system: Staphylococcus epidermidis; test: Antibacterial activity against methicillin-resistant Staphylococcus epidermidis clinical isolate 340/09 after 18 hrs by twofold serial agar dilution technique; type: functional; conditions: clinical isolate 340/09, 18 h; summary of the method: as §1
[17] = test system: Staphylococcus epidermidis; test: Antibacterial activity against methicillin-resistant Staphylococcus epidermidis clinical isolate 341/09 after 18 hrs by twofold serial agar dilution technique; type: functional; conditions: clinical isolate 341/09, 18 h; summary of the method: as §1
[18] = test system: Staphylococcus epidermidis; test: Antibacterial activity against methicillin-resistant Staphylococcus epidermidis clinical isolate 342/09 after 18 hrs by twofold serial agar dilution technique; type: functional; conditions: clinical isolate 342/09, 18 h; summary of the method: as §1
[19] = test system: Staphylococcus epidermidis; test: Antibacterial activity against methicillin-resistant Staphylococcus epidermidis clinical isolate 343/09 after 18 hrs by twofold serial agar dilution technique; type: functional; conditions: clinical isolate 343/09, 18 h; summary of the method: as §1
[20] = test system: Staphylococcus epidermidis; test: Antibacterial activity against methicillin-resistant Staphylococcus epidermidis clinical isolate 377/09 after 18 hrs by twofold serial agar dilution technique; type: functional; conditions: clinical isolate 377/09, 18 h; summary of the method: as §1
[21] = Cytotoxicity against human MT4 cells after 96 hrs by MTT assay; type: cell-based
[22] = test system: Human immunodeficiency virus 1; test: Antiviral activity against HIV1 infected in human MT4 cells assessed as virus-induced cytopathogenicity after 4 days by MTT assay; type: functional, organism-based; conditions: Human immunodeficiency virus 1, MT4, 96 h
CCRF-CEM = test: Cytotoxicity against human CCRF-CEM cells after 96 hrs by MTT assay; type: functional
Summary of the method: (§2)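 Haematological tumour lines were seeded at 1 × 10^5 cells/ml in RPMI-1640 with 10% FCS plus penicillin/streptomycin. Serial dilutions from a 100 mM DMSO stock were added. After 96 h at 37 °C in 5% CO2, viability was read by MTT. The 50% proliferation-inhibiting concentration (µM) was obtained by linear regression against untreated controls, which completed at least three rounds of multiplication. Values are means of three determinations.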

WIL2-NS = test: Cytotoxicity against human WIL2-NS cells after 96 hrs by MTT assay; type: functional; summary of the method: as §2
CCRF-SB = test: Cytotoxicity against human CCRF-SB cells after 96 hrs by MTT assay; type: functional; summary of the method: as §2
SK-MEL-28 = test: Cytotoxicity against human SK-MEL-28 cells after 96 hrs by MTT assay; type: functional; conditions: SK-MEL-28, 96 h
Summary of the method: (§3)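 Solid tumour lines were seeded at 1 × 10^5 cells/ml in line-specific media with 10% FCS and antibiotics. Serial dilutions from a 100 mM DMSO stock were added. After 96 h at 37 °C in 5% CO2, viability was read by MTT. The 50% growth-inhibiting concentration (µM) was obtained by linear regression versus untreated controls. Values are means of three independent determinations.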

MCF7 = test: Cytotoxicity against human MCF7 cells after 96 hrs by MTT assay; type: functional; conditions: MCF7, 96 h; summary of the method: as §3
SK-MES-1 = test: Cytotoxicity against human SKMES1 cells after 96 hrs by MTT assay; type: functional; conditions: SK-MES-1, 96 h; summary of the method: as §3
HepG2 = test: Cytotoxicity against human HepG2 cells after 96 hrs by MTT assay; type: functional; conditions: HepG2, 96 h; summary of the method: as §3
DU-145 = test: Cytotoxicity against human DU145 cells after 96 hrs by MTT assay; type: functional; conditions: DU-145, 96 h; summary of the method: as §3
[23] = Cytotoxicity against human MRC5 cells after 96 hrs by MTT assay; type: cell-based
Summary of the method: (§4)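 Normal fibroblasts seeded at 1 × 10^5 cells/ml in specific media with 10% FCS and antibiotics; serial compound dilutions (100 mM DMSO stock); 96 h at 37 °C, 5% CO2; MTT read-out; 50% proliferation-reduction concentration by linear regression vs untreated controls; mean of three determinations.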

[24] = Cytotoxicity against human CRL7065 cells after 96 hrs by MTT assay; type: cell-based, CRL-7065; summary of the method: as §4

SMILES: Nc1ncnn1/C(S)=N/Cc1ccccc1
- Activity (Mus musculus [1]): Non-toxic
- Activity (Mus musculus [2]): Non-toxic
- Activity (Mus musculus [3]): Active
- Activity (Mus musculus [4]): inactive
- Activity (Mus musculus [5]): Non-toxic
- Activity (Mus musculus [6]): Non-toxic
- Activity (Mus musculus [7]): inactive
- Activity (Mus musculus [8]): inactive
- Activity (Mus musculus [9]): Active
- Activity (Mus musculus [10]): Toxic
- MIC [11]: > 400 µg/mL
- MIC [12]: > 400 µg/mL
- MIC [13]: > 400 µg/mL
- MIC [14]: > 400 µg/mL
- MIC [15]: > 400 µg/mL
- MIC [16]: > 400 µg/mL
- MIC [17]: > 400 µg/mL
- MIC [18]: > 400 µg/mL
- MIC [19]: > 400 µg/mL
- MIC [20]: > 400 µg/mL
- CC50 at 96 h [21]: 7.4 µM
- EC50 [22]: > 7.4 µM
- CC50 (CCRF-CEM): 39 µM
- CC50 (WIL2-NS): 52 µM
- CC50 (CCRF-SB): 42 µM
- CC50 (SK-MEL-28): 72 µM
- CC50 (MCF7): 49 µM
- CC50 (SK-MES-1): 85 µM
- CC50 (HepG2): 78 µM
- CC50 (DU-145): 11 µM
- CC50 at 96 h [23]: 43 µM
- CC50 at 96 h [24]: 47 µM
